This is one part of a sample in which hits are shown more often than they occur.
Insulin prom act = TRM-6 insulin promoter activation; TRM-6 cells (human fetal islet line), insulin promoter eGFP reporter, imaging; plate-scaled: unstimulated 0, stimulated control 100; activation, % at 2 µM; hit rate 0.81% among 130,000; AID 1296;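 active means activation at 2 µM above a set limit, confirmed on inspection of the cell images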;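 further: share of cells whose green reporter signal exceeds an intensity cutoff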
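Assay system: TRM-6 insulin promoter–eGFP reporter cells / Input: 1,000 cells per well / Medium: Low-glucose (5.5 mM) medium with tamoxifen / Also added: tamoxifen inducer, 0.75 µM, in seeding medium / Timing: overnight tamoxifen, then two-day compound incubation at 37 °C / Signal: automated fluorescence imaging of paraformaldehyde-fixed, Hoechst-counterstained cells, green channel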
An asterisk follows results filed as active.

SMILES	Insulin prom act
Cc1ccc(C2C(C#N)=C(N)SC(N)=C2C#N)cc1	121*
O=C(NN1C(=O)c2ccc(-c3ccc4c(c3)C(=O)N(NC(=O)c3cccnc3)C4=O)cc2C1=O)c1cccnc1	6
Cc1ccccc1Cn1nc(C)c(NC(=O)C2c3ccccc3Oc3ccccc32)c1C	4
Cc1ccc(CC(=O)N2CCN(c3ccccn3)CC2)cc1	-7
CCOc1ccc(CNC(=O)CCc2cn(Cc3ccccc3)c3ccccc23)cc1	7
Cc1cc(NC(=O)CCC(=O)N(c2ccccc2)C(C(=O)NC2CCCC2)c2cccs2)no1 (stereo unspecified)	118
CCOC(=O)N1CCN(C(=O)C2CCN(S(=O)(=O)N3CCCC3)CC2)CC1	0
CC(=O)Nc1ccc(/C(C)=N/NC(=O)c2ccccc2Cl)cc1	-6
O=c1cc(O)nc(SCc2ccccc2)[nH]1	525*
Cc1cc(C)cc(NC(=O)c2cccn2-c2ncc(C(F)(F)F)cc2Cl)c1	175*
Cc1ncc([N+](=O)[O-])n1CC(=O)NC1CCCCCC1	0
CCOc1cccc(C(=O)NC2CCCCC2)c1	147
Cn1nc(-c2ccc3c(c2)OCCO3)c2ccccc2c1=O	7
C/C(=N\N1CCN(C)CC1)c1ccc(OC(F)F)cc1	-75
Cc1ccc(CN2CCN(/N=C/c3ccc(C)s3)CC2)c(C)c1	3
CCN(CC(=O)Nc1ccccc1OC)CC(=O)Nc1c(Cl)ccc(C)c1Cl	0
Cn1c(C(=O)c2ccccc2[N+](=O)[O-])nc2ccccc21	-80
O=C(c1cccc(N2C(=O)C3CC=CCC3C2=O)c1)N1CCCc2ccccc21 (stereo unspecified)	8
Oc1ccc(N2CCN(C(=S)NCCc3ccccc3)CC2)cc1	-6
O=C(O)CCc1ccc(-c2cccs2)n1CC1CCCO1 (stereo unspecified)	133
O=C(CNC1CCCCC1)NN=C(c1ccccc1)c1ccccc1	113
Oc1c(Br)cc(C2N=C(c3ccccc3Cl)NO2)cc1Br (stereo unspecified)	-5
O=C(CSc1ncn[nH]1)NCCC(c1ccccc1)c1ccccc1	85*
CCn1c(SCC(=O)Nc2ccccc2)nnc1-c1ccc(S(=O)(=O)N2CCOCC2)cc1	-3
CCSc1nnc(NC(=O)C2CCN(S(=O)(=O)c3c(C)c(C)cc(C)c3C)CC2)s1	-3
SMILES	Insulin prom act
COCCCn1c(CCC(=O)O)ccc1-c1cccs1	86*
CCc1nnc(NC(=O)CSc2ccc(-c3ccco3)nn2)s1	115
CCOc1ccccc1NC(=O)C1CCN(C(=O)NCc2ccccc2)CC1	-7
CN1CC(=O)N(CC(=O)Nc2cccc(S(=O)(=O)N3CCOCC3)c2)C1=O	-65
COc1cc(C(=O)NCc2nnc(SCC(=O)Nc3nccs3)o2)cc(OC)c1OC	144
CCOc1cc(C(=O)N(C)Cc2cc3cc(OC)ccc3[nH]c2=O)cc(OCC)c1OCC	4
O=CN1CCN(C(=O)c2ccc(-c3nc4ccccc4s3)s2)CC1	7
O=C(Nc1cccnc1)C1CCCN1S(=O)(=O)c1ccc(Cl)c(Cl)c1 (stereo unspecified)	481*
O=C(OC1CCCCC1=O)c1ccc(S(=O)(=O)Nc2ccccc2)cc1 (stereo unspecified)	-9
N#C/C(=C\C1CC2C=CC1C2)c1nc2ccccc2[nH]1 (stereo unspecified)	-79
CS(=O)(=O)N(CC(N)=O)c1ccc(F)c(Cl)c1	277
CCN(CCCNC(=O)C1CCC(=O)N1Cc1ccccc1Cl)c1cccc(C)c1 (stereo unspecified)	92*
O=[N+]([O-])c1ccc(N2N=C(c3ccco3)CC2c2ccccc2)cc1 (stereo unspecified)	106
Cc1cccc2cc(CN(Cc3ccccc3)C(=O)N3CCOCC3)c3nnnn3c12	148
COc1ccc(OC)c(/C=N/NC(=O)CCCC(=O)Nc2cccc(Br)c2)c1	7
CC(C)CCNC(=O)NC(=O)COC(=O)C1=COCCO1	-78
COc1ccc(/C=C2/C(=O)N=C(N)N2C)cc1OC	252*
CN(C)S(=O)(=O)c1ccc(C(=O)OCCn2cnc3c2c(=O)n(C)c(=O)n3C)cc1	7
Cc1onc(-c2ccccc2)c1C(=O)N1CCN(C)CC1	100*
O=C(NCc1cccnc1)C1c2ccccc2C(=O)N1C1CCCCCCC1 (stereo unspecified)	156*
C=CCn1cc(C(=O)N2CCc3ccccc3C2)c(=O)c2cc(S(=O)(=O)N(CC)CC)ccc21	400*
CCOC(=O)c1nn(-c2ccccc2)c2nc(-c3ccc(OC)cc3)c(C#N)c(=O)n12	7
CN(C)S(=O)(=O)c1cccc(NC(=O)Cc2ccc(Cl)cc2)c1	9
CCc1nnc(NC(=O)/C=C/c2ccco2)s1	-6
Cc1nn(C)c(C)c1CS(=O)(=O)c1ccccc1	0
SMILES	Insulin prom act
COc1ccc(-c2cc(C(F)(F)F)c(C#N)c(SCC(=O)Nc3ccc(C)cc3)n2)cc1	8
CCOc1ccc(C2N(c3cc(C)on3)C(=O)C3CCCN32)cc1OC (stereo unspecified)	120*
O=S(=O)(NCc1ccc2c(c1)OCO2)c1cccc2cccnc12	0
O=C(O)c1ccccc1-c1nc(-c2ccccc2)c(-c2ccccc2)[nH]1	290*
CC(C)C(c1nnnn1Cc1ccc(F)cc1)N1CCN(Cc2ccc3c(c2)OCO3)CC1 (stereo unspecified)	121*
CCOC(=O)C1CCN(C(=O)COc2ccc(Cl)cc2)CC1	0
CN(C(=O)COc1ccccc1C(=O)NCCc1ccccc1)c1ccccc1	0
COc1ccc2c(=O)c(N3C(=O)c4ccccc4C3=O)coc2c1	28
O=C(CNc1cc(S(=O)(=O)N2CCOCC2)ccc1N1CCCC1)NCc1ccco1	7
Cc1ccc(C)c(NC(=O)Cn2nnc(C(=O)NCc3cccs3)c2N)c1	-4
O=C(Oc1c(CN2CCOCC2)cc(Cl)c2cccnc12)c1ccccc1	9
Clc1ccc(OCc2nc(-c3ccncc3)no2)c(Cl)c1	8
Cc1cccc(-c2csc(N)c2C(=O)OC(C)C)c1	6
CCc1nn(-c2ccccc2)c2c1-c1cc(OC)c(OC)cc1C1(N2)C(=O)Nc2ccccc21 (stereo unspecified)	-4
CCC(Cc1ccccc1)NC(=O)CCn1cccc1 (stereo unspecified)	3
CCc1ccc(N2CC(C(=O)OC)CC2=O)cc1 (stereo unspecified)	-68
S=C(NCCc1ccccc1)Nc1cccc2cnccc12	-73
O=C(CCCOc1ccc(Cl)cc1Cl)NNC(=O)c1ccc(NC(=O)c2ccccc2)cc1	5
C=CCn1c(SCC(=O)Nc2cc(C)on2)nc2sc(CC)cc2c1=O	-9
O=C(CSc1nncs1)Nc1ccc2c(c1)OCO2	8
O=C(CN1C(=O)S/C(=C/c2cccnc2)C1=O)N1CCOCC1	-71
Cc1ccc(C(=O)Nc2ccc(OCc3ccccc3)cc2)cc1[N+](=O)[O-]	-6
CCC(C)NC(=O)c1n[nH]c(=O)c2ccccc12 (stereo unspecified)	0
CC(OC(=O)c1cc2sccc2n1C)C(=O)NCCc1ccccc1 (stereo unspecified)	6
COc1cnn(-c2ccc(C)cc2)c(=O)c1Cl	146

Screening data deposited in PubChem by Columbia University Molecular Screening Center.
